Results on three molecules are retold here after publication PMC4272346 (Biochemistry, 2013).

The target of series [1] is T1, NS3h (Hepatitis C virus genotype 1b, UniProt Q9WMX2). Description: ATPase assay 2: NS3h-catalyzed ATP hydrolysis in the absence of nucleic acids. The class given is biochemical.
Series [2] addresses T1, NS3h. In words: ATPase assay 1: DNA. The class given is biochemical.
In series [3] the target is T1, NS3h. In words: Isothermal titration calorimetry. The series is classed as binding. The method in brief: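 NS3h was dialysed overnight into 25 mM MOPS pH 7.0, 1.25 mM MgCl2, 0.01% Tween 20, quantified by A280 (ε 52,360 M−1cm−1) and used at 20 μM. The test compound was 250 μM in dialysis buffer, given as 16 injections of 3 μl at 300 s intervals at 5 °C, with the first injection excluded. Baseline was zeroed on the mean of the last three injections, then fitted to an independent sites model. Three titrations were run.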
A general note: In ITC the heat of successive injections is recorded.

The target in the next series is NS3h-dT20 complex (Hepatitis C virus genotype 1b, UniProt Q9WMX2). In words: DSC of pre-assembled NS3h-dT20 complex. The class given is binding. The gist of the method: (§1)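 Where present, dT20 was at 10 μM, and the test compound was at 10 μM–5 mM. Samples were heated 20–100 °C at 1 °C/min, with a repeat scan of the same sample as baseline. Fitting used a scaled two-state model. For the NS3h-dT20 samples, Tm versus compound concentration was fitted to a dose-response equation.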

Another series addresses full-length NS3 (Hepatitis C virus genotype 1b, UniProt Q9WMX2). Description: Studies repeated with full-length NS3 with and without NS4A. Particulars: presence and absence of NS4A.
A further series has as its target NS3h_E493Q. Description: FP-based DNA binding assay, displacement from mutant. Particulars: Cy5-dT15 displacement at EC85 of protein. On the set-up: species or system hepatitis C virus. The gist of the method:
(§2)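 Fluorescence polarization displacement using C-terminally His-tagged NS3h helicase domain mutants and wildtype. Each protein was at its EC85 from titration, with the test compound added in DMSO. Excitation 635 nm, emission 667 nm. IC50 came from dose-response fits, and Ki from Cheng-Prusoff using protein EC50 and concentration, assuming competition with DNA.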

The next series deals with NS3h_E291Q. Described as above. On the set-up: species or system hepatitis C virus. Particulars: Cy5-dT15 displacement at EC85 of protein. The gist of the method:
as §2

For series [4], the system named is NS3h (wildtype). Particulars: read-out: IC50, polarization shift of a Cy5 labeled oligonucleotide; NS3h bound to Cy5-labeled DNA oligonucleotide; ref 11 (Mukherjee et al.); cited from earlier work.
For series [5], the target named is T1, NS3h. Description: Differential scanning calorimetry. The class given is binding. As to conditions: 10 μM NS3h, 300 μM ATA. The method in brief:
as §1
A general note: DSC measures the heat that a sample takes up or gives off during a temperature scan.

Another series concerns the target NS3h R467E. In words: FP-based DNA binding assay, displacement from mutant. On the set-up: species or system hepatitis C virus. Particulars: Cy5-dT15 displacement at EC85 of protein. The gist of the method: as §2
Series [6] deals with T1, NS3h. Description: Electrophoretic mobility shift assay of NS3h-Cy5-dT15 complex. The class given is binding. In general terms: In EMSA bound probe runs differently from free probe, usually more slowly.
Another series has as its target NS3h_H369K. Description: FP-based DNA binding assay, displacement from mutant. On the set-up: species or system hepatitis C virus. Particulars: Cy5-dT15 displacement at EC85 of protein. The method in brief: as §2
The next series addresses NS3h_D290N. Described as above. On the set-up: species or system hepatitis C virus. Particulars: Cy5-dT15 displacement at EC85 of protein. The gist of the method:
as §2

In series [7] the target is T2, NS3h (wildtype) (Hepatitis C virus (genotype 1b, con1; …, UniProt Q9WMX2 1192-1657). Description: ITC.
For series [8], the target named is T2, NS3h (wildtype). In words: EMSA.

Take `O=C(O)C1=CC(=C(c2ccc(O)c(C(=O)O)c2)c2ccc(O)c(C(=O)O)c2)C=CC1=O` [ATA, aurintricarboxylic acid]: the Ki at NS3h [1] turned out to be 450 ± 150 nM; at NS3h [2], 1400 ± 200 nM. On NS3h [3], this molecule registered a Kd of 1300 ± 200 nM. Moreover, at NS3h [3] (20 μM NS3h titrated with 250 μM ATA, 5 °C), the “ATA monomers binding per NS3h (stoichiometry)” value worked out at 1.5. Moreover, the ΔH of binding at NS3h [3] (ITC, 5 °C) was -3.2 ± 0.14 kcal/mol. The molecule also gave a ΔS of binding on NS3h [3] (at 5 °C) of 63 J/mol K. Further, the “−TΔS of binding” value on NS3h [3] (at 5 °C) is -4.18 kcal/mol. The ΔG of binding on NS3h [3] (at 5 °C, from Kd) is -7.39 ± 0.072 kcal/mol. The concentration for a half-maximal effect (EC50) on NS3h-dT20 complex is ~500000 nM. Moreover, on NS3h-dT20 complex (NS3h and dT20 10 μM each, dose response fit), the “Maximum decrease of Tm of NS3h-dT20 complex” value was 11 ± 3 °C. The “Sensitivity of full-length NS3 compared with NS3h” value at full-length NS3 is “not noted any differences in the sensitivity”. Also, the “Relative Ki (Cheng-Prusoff) compared with wildtype NS3h” value on NS3h_E493Q is reported as “higher”; on NS3h_E291Q, “notably lower”; on NS3h R467E it was “higher”; at NS3h_H369K, “similar”; at NS3h_D290N it was “notably lower”. The IC50 was 1400 nM in the series on NS3h (wildtype) [4] and 4000 nM on NS3h [6]. The “Change in enthalpy of unfolding (ΔΔH)” value at NS3h [5] is -52.1 kcal/mol. Also, the “Increase of unfolding temperature of NS3h” value on NS3h [5] amounted to 8 °C.
Turning to TTTTTTTTTTTTTTTTTTTT (ssDNA) [dT20], in the series with NS3h (wildtype) [7], the binding result is on record as “binds”.
On to TTTTTTTTTTTTTTT (ssDNA) [Cy5-dT15], for which the binding result with NS3h (wildtype) [8] is “binds”.

Usually Ki stands for a dissociation constant, usually derived from enzyme kinetics or from competition with a known ligand. What is called Kd is the free concentration of one partner at which half of the binding sites on the other are occupied at equilibrium, for simple one-to-one binding. Lower therefore signals higher affinity. Broadly, the EC50 is the concentration at which the effect is half-maximal.
